Values after ≈ are worked out from the molar mass of the structure shown.
Key:
Type in all cases: functional
Klebsiella pneumoniae [1] = experiment: Antibacterial activity against beta-lactamase-positive ESBL-negative Klebsiella pneumoniae E507 assessed as mutant prevention concentration after overnight incubation
Outline: (§1)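 Overnight growth on blood trypticase soy agar (35°C, air) was resuspended in 0.9% saline and counted on drug-free Mueller-Hinton agar. […] Colonies were retested by agar dilution to confirm mutants. MPC was the lowest concentration preventing resistant-mutant growth.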

Escherichia coli [2] = experiment: Antibacterial activity against beta-lactamase-positive ESBL-positive Escherichia coli E450 assessed as mutant prevention concentration after overnight incubation; outline: as §1
Pseudomonas aeruginosa [3] = experiment: Antibacterial activity against Pseudomonas aeruginosa P376 assessed as mutant prevention concentration after overnight incubation
Escherichia coli [4] = experiment: Antibacterial activity against beta-lactamase-positive ESBL-negative Escherichia coli E483 assessed as mutant prevention concentration after overnight incubation; outline: as §1
Escherichia coli [5] = experiment: Antibacterial activity against beta-lactamase-negative Escherichia coli E408 assessed as mutant prevention concentration after overnight incubation
Pseudomonas aeruginosa [6] = experiment: Antibacterial activity against Pseudomonas aeruginosa P349 assessed as mutant prevention concentration after overnight incubation
Acinetobacter baumannii [7] = experiment: Antibacterial activity against Acinetobacter baumannii A912 assessed as mutant prevention concentration after overnight incubation
Klebsiella pneumoniae [8] = experiment: Antibacterial activity against beta-lactamase-positive ESBL-negative Klebsiella pneumoniae E474 assessed as mutant prevention concentration after overnight incubation; outline: as §1
Acinetobacter baumannii [9] = experiment: Antibacterial activity against Acinetobacter baumannii A850 assessed as mutant prevention concentration after overnight incubation
Escherichia coli [10] = experiment: Antibacterial activity against beta-lactamase-negative Escherichia coli E347 assessed as mutant prevention concentration after overnight incubation
Escherichia coli [11] = experiment: Antibacterial activity against beta-lactamase-negative Escherichia coli E350 assessed as mutant prevention concentration after overnight incubation
Klebsiella pneumoniae [12] = experiment: Antibacterial activity against beta-lactamase-positive ESBL-positive Klebsiella pneumoniae E478 assessed as mutant prevention concentration after overnight incubation; outline: as §1
Pseudomonas aeruginosa [13] = experiment: Antibacterial activity against Pseudomonas aeruginosa P356 assessed as mutant prevention concentration after overnight incubation
Pseudomonas aeruginosa [14] = experiment: Antibacterial activity against Pseudomonas aeruginosa P335 assessed as mutant prevention concentration after overnight incubation
Acinetobacter baumannii [15] = experiment: Antibacterial activity against Acinetobacter baumannii A903 assessed as mutant prevention concentration after overnight incubation
Acinetobacter baumannii [16] = experiment: Antibacterial activity against Acinetobacter baumannii A929 assessed as mutant prevention concentration after overnight incubation
Escherichia coli [17] = experiment: Antibacterial activity against beta-lactamase-positive ESBL-positive Escherichia coli E452 assessed as mutant prevention concentration after overnight incubation; outline: as §1
Escherichia coli [18] = experiment: Antibacterial activity against beta-lactamase-positive ESBL-negative Escherichia coli E430 assessed as mutant prevention concentration after overnight incubation; outline: as §1
Klebsiella pneumoniae [19] = experiment: Antibacterial activity against beta-lactamase-positive ESBL-negative Klebsiella pneumoniae E479 assessed as mutant prevention concentration after overnight incubation; outline: as §1
Pseudomonas aeruginosa [20] = experiment: Antibacterial activity against Pseudomonas aeruginosa P328 assessed as mutant prevention concentration after overnight incubation
Klebsiella pneumoniae [21] = experiment: Antibacterial activity against beta-lactamase-positive ESBL-negative Klebsiella pneumoniae E480 assessed as mutant prevention concentration after overnight incubation; outline: as §1
Klebsiella pneumoniae [22] = experiment: Antibacterial activity against beta-lactamase-negative Klebsiella pneumoniae E361 assessed as mutant prevention concentration after overnight incubation
Escherichia coli [23] = experiment: Antibacterial activity against beta-lactamase-positive ESBL-negative Escherichia coli E484 assessed as mutant prevention concentration after overnight incubation; outline: as §1
Klebsiella pneumoniae [24] = experiment: Antibacterial activity against beta-lactamase-negative Klebsiella pneumoniae E418 assessed as mutant prevention concentration after overnight incubation; outline: as §1
Pseudomonas aeruginosa [25] = experiment: Antibacterial activity against Pseudomonas aeruginosa P337 assessed as mutant prevention concentration after overnight incubation
Acinetobacter baumannii [26] = experiment: Antibacterial activity against Acinetobacter baumannii A885 assessed as mutant prevention concentration after overnight incubation
Acinetobacter baumannii [27] = experiment: Antibacterial activity against Acinetobacter baumannii A848 assessed as mutant prevention concentration after overnight incubation
Escherichia coli [28] = experiment: Antibacterial activity against beta-lactamase-positive ESBL-positive Escherichia coli E446 assessed as mutant prevention concentration after overnight incubation; outline: as §1
Acinetobacter baumannii [29] = experiment: Antibacterial activity against Acinetobacter baumannii A898 assessed as mutant prevention concentration after overnight incubation
Pseudomonas aeruginosa [30] = experiment: Antibacterial activity against Pseudomonas aeruginosa P327 assessed as mutant prevention concentration after overnight incubation
Escherichia coli [31] = experiment: Antibacterial activity against beta-lactamase-negative Escherichia coli E409 assessed as mutant prevention concentration after overnight incubation
Pseudomonas aeruginosa [32] = experiment: Antibacterial activity against Pseudomonas aeruginosa P338 assessed as mutant prevention concentration after overnight incubation
Acinetobacter baumannii [33] = experiment: Antibacterial activity against Acinetobacter baumannii A894 assessed as mutant prevention concentration after overnight incubation
Klebsiella pneumoniae [34] = experiment: Antibacterial activity against beta-lactamase-negative Klebsiella pneumoniae E359 assessed as mutant prevention concentration after overnight incubation
Pseudomonas aeruginosa [35] = experiment: Antibacterial activity against Pseudomonas aeruginosa P353 assessed as mutant prevention concentration after overnight incubation
Escherichia coli [36] = experiment: Antibacterial activity against beta-lactamase-positive ESBL-positive Escherichia coli E458 incubated up to 7 days by agar dilution method; conditions: E458, 168 h
Outline: (§2)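 MIC by CLSI agar dilution, with quality-control strains in each run. Beta-lactamase status was set by 30 μg cefazolin Kirby-Bauer disk diffusion. ESBL status was set by cefotaxime and ceftazidime disks (30 μg) with and without clavulanic acid (10 μg).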

Klebsiella pneumoniae [37] = experiment: Antibacterial activity against beta-lactamase-positive ESBL-negative Klebsiella pneumoniae E477 incubated up to 7 days by agar dilution method; conditions: E477, 168 h
Escherichia coli [38] = experiment: Antibacterial activity against beta-lactamase-positive ESBL-negative Escherichia coli E484 incubated up to 7 days by agar dilution method; conditions: E484, 168 h
Escherichia coli [39] = experiment: Antibacterial activity against beta-lactamase-positive ESBL-positive Escherichia coli E446 incubated up to 7 days by agar dilution method; conditions: E446, 168 h; outline: as §2
Escherichia coli [40] = experiment: Antibacterial activity against beta-lactamase-positive ESBL-negative Escherichia coli E483 […] by agar dilution method
Klebsiella pneumoniae [41] = experiment: Antibacterial activity against beta-lactamase-negative Klebsiella pneumoniae E361 incubated up to 7 days by agar dilution method; conditions: E361, 168 h
Escherichia coli [42] = experiment: Antibacterial activity against beta-lactamase-negative Escherichia coli E347 incubated up to 7 days by agar dilution method; conditions: E347, 168 h
Klebsiella pneumoniae [43] = experiment: Antibacterial activity against beta-lactamase-negative Klebsiella pneumoniae E358 incubated up to 7 days by agar dilution method; conditions: E358, 168 h
Klebsiella pneumoniae [44] = experiment: Antibacterial activity against beta-lactamase-negative Klebsiella pneumoniae E419 incubated up to 7 days by agar dilution method; conditions: E419, 168 h
Klebsiella pneumoniae [45] = experiment: Antibacterial activity against beta-lactamase-positive ESBL-negative Klebsiella pneumoniae E472 incubated up to 7 days by agar dilution method; conditions: E472, 168 h
Klebsiella pneumoniae [46] = experiment: Antibacterial activity against beta-lactamase-positive ESBL-negative Klebsiella pneumoniae E511 incubated up to 7 days by agar dilution method; conditions: E511, 168 h
Klebsiella pneumoniae [47] = experiment: Antibacterial activity against beta-lactamase-negative Klebsiella pneumoniae E357 incubated up to 7 days by agar dilution method; conditions: E357, 168 h
Escherichia coli [48] = experiment: Antibacterial activity against beta-lactamase-positive ESBL-positive Escherichia coli E450 incubated up to 7 days by agar dilution method; conditions: E450, 168 h; outline: as §2

C[C@@H](O)[C@H]1C(=O)N2C(C(=O)O)=C(SCCNC=N)C[C@H]12 [IMIPENEM ANHYDROUS]
MPC (Klebsiella pneumoniae [1]): 64 µg/mL | MPC (Escherichia coli [2]): 0.5 µg/mL | MPC (Pseudomonas aeruginosa [3]): 64 µg/mL | MPC (Escherichia coli [4]): 4 µg/mL | MPC (Escherichia coli [5]): 1 µg/mL | MPC (Pseudomonas aeruginosa [6]): 32 µg/mL | MPC (Acinetobacter baumannii [7]): 4 µg/mL | MPC (Klebsiella pneumoniae [8]): 16 µg/mL | MPC (Acinetobacter baumannii [9]): 8 µg/mL | MPC (Escherichia coli [10]): 0.5 µg/mL | MPC (Escherichia coli [11]): 2 µg/mL | MPC (Klebsiella pneumoniae [12]): 16 µg/mL | MPC (Pseudomonas aeruginosa [13]): >32 µg/mL | MPC (Pseudomonas aeruginosa [14]): 32 µg/mL | MPC (Acinetobacter baumannii [15]): 1 µg/mL | MPC (Acinetobacter baumannii [16]): 1 µg/mL | MPC (Escherichia coli [17]): 0.5 µg/mL | MPC (Escherichia coli [18]): 2 µg/mL | MPC (Klebsiella pneumoniae [19]): 32 µg/mL | MPC (Pseudomonas aeruginosa [20]): 32 µg/mL | MPC (Klebsiella pneumoniae [21]): >16 µg/mL | MPC (Klebsiella pneumoniae [22]): 1 µg/mL | MPC (Escherichia coli [23]): >16 µg/mL | MPC (Klebsiella pneumoniae [24]): 4 µg/mL | MPC (Pseudomonas aeruginosa [25]): 16 µg/mL | MPC (Acinetobacter baumannii [26]): 8 µg/mL | MPC (Acinetobacter baumannii [27]): 8 µg/mL | MPC (Escherichia coli [28]): 2 µg/mL | MPC (Acinetobacter baumannii [29]): 4 µg/mL | MPC (Pseudomonas aeruginosa [30]): 16 µg/mL | MPC (Escherichia coli [31]): 1 µg/mL | MPC (Pseudomonas aeruginosa [32]): 16 µg/mL | MPC (Acinetobacter baumannii [33]): 1 µg/mL | MPC (Klebsiella pneumoniae [34]): 1 µg/mL | MPC (Pseudomonas aeruginosa [35]): 64 µg/mL

C[C@@H](O)[C@H]1C(=O)N2C(C(=O)O)=C(S[C@@H]3CN[C@H](C(=O)N(C)C)C3)[C@H](C)[C@H]12 [MEROPENEM]
MIC (Escherichia coli [36]): 0.03 µg/mL (≈ 0.0782 µM) | MPC (Klebsiella pneumoniae [1]): >64 µg/mL | MPC (Escherichia coli [2]): 0.06 µg/mL | MIC (Klebsiella pneumoniae [37]): 2 µg/mL (≈ 5.22 µM) | MIC (Escherichia coli [38]): 1 µg/mL (≈ 2.61 µM) | MPC (Pseudomonas aeruginosa [3]): 16 µg/mL | MPC (Escherichia coli [4]): 4 µg/mL | MPC (Escherichia coli [5]): 0.06 µg/mL | MPC (Pseudomonas aeruginosa [6]): 16 µg/mL | MIC (Escherichia coli [39]): 0.03 µg/mL (≈ 0.0782 µM) | MIC (Escherichia coli [40]): 0.5 µg/mL (≈ 1.3 µM) | MPC (Acinetobacter baumannii [7]): 4 µg/mL | MPC (Klebsiella pneumoniae [8]): 16 µg/mL | MPC (Acinetobacter baumannii [9]): 16 µg/mL | MPC (Escherichia coli [10]): 0.06 µg/mL | MPC (Escherichia coli [11]): 0.06 µg/mL | MIC (Klebsiella pneumoniae [41]): 0.06 µg/mL (≈ 0.156 µM) | MIC (Escherichia coli [42]): 0.03 µg/mL (≈ 0.0782 µM) | MPC (Klebsiella pneumoniae [12]): 8 µg/mL | MPC (Pseudomonas aeruginosa [13]): >4 µg/mL | MIC (Klebsiella pneumoniae [43]): 0.03 µg/mL (≈ 0.0782 µM) | MPC (Pseudomonas aeruginosa [14]): 32 µg/mL | MPC (Acinetobacter baumannii [15]): 8 µg/mL | MIC (Klebsiella pneumoniae [44]): 0.06 µg/mL (≈ 0.156 µM) | MPC (Acinetobacter baumannii [16]): 4 µg/mL | MPC (Escherichia coli [17]): 0.06 µg/mL | MPC (Escherichia coli [18]): 0.125 µg/mL | MIC (Klebsiella pneumoniae [45]): 4 µg/mL (≈ 10.4 µM) | MPC (Klebsiella pneumoniae [19]): 32 µg/mL | MPC (Pseudomonas aeruginosa [20]): 16 µg/mL | MPC (Klebsiella pneumoniae [21]): 16 µg/mL | MPC (Klebsiella pneumoniae [22]): 0.125 µg/mL | MIC (Klebsiella pneumoniae [46]): 4 µg/mL (≈ 10.4 µM) | MIC (Klebsiella pneumoniae [47]): 0.03 µg/mL (≈ 0.0782 µM) | MPC (Escherichia coli [23]): 16 µg/mL | MPC (Klebsiella pneumoniae [24]): 0.125 µg/mL | MPC (Pseudomonas aeruginosa [25]): 8 µg/mL | MIC (Escherichia coli [48]): 0.03 µg/mL (≈ 0.0782 µM) | MPC (Acinetobacter baumannii [26]): 8 µg/mL | MPC (Acinetobacter baumannii [27]): 32 µg/mL | MPC (Escherichia coli [28]): 0.125 µg/mL | MPC (Acinetobacter baumannii [29]): 8 µg/mL | MPC (Pseudomonas aeruginosa [30]): 8 µg/mL | MPC (Escherichia coli [31]): 0.06 µg/mL | MPC (Pseudomonas aeruginosa [32]): >4 µg/mL | MPC (Acinetobacter baumannii [33]): 2 µg/mL | MPC (Klebsiella pneumoniae [34]): 0.125 µg/mL | MPC (Pseudomonas aeruginosa [35]): 8 µg/mL

From ChEMBL document CHEMBL1255475, “Mutant prevention concentrations of four carbapenems against gram-negative rods” (2010)
